From PubChem BioAssay
Scp1 inh: inhibitors of human Scp-1 phosphatase. Q9GZU7. Recombinant Scp1, phosphopeptide, malachite green phosphate absorbance. inhibition, % at 20 µM. 0.88% of 340,000 active;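 active = inhibition above about 50% at 20 µM, limit read from the data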
Target sequence (Q9GZU7 76-261 limits assumed): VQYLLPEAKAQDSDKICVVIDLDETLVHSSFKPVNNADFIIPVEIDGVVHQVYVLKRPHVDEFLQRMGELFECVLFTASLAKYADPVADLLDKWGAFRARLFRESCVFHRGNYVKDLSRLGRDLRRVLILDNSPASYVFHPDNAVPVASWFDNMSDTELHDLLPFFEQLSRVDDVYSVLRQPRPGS
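System: SCP-1 catalytic domain; Reagent: Phospho 17-mer peptide substrate; Doses: one concentration, 20 µM, with 1.0% DMSO; Incubation: 45 min room-temperature reaction, 5 min colour, 30 min stabiliser; Signal: Phosphate-binding colour reagent, absorbance read at 630 nm.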
DNMT1 block: inhibitors of human DNMT1; DNMT1 molecular beacon, Hinp1I cleavage, fluorescence; inhibition (reported as % activation of signal), % at 10 µM; P26358; 0.83% of 360,000 active; AID 588458; in the data active = inhibition above about 50%
NadD block: NadD (S. aureus) enzyme inhibition; purified NadD enzyme, colorimetric absorbance read-out; inhibition, % at 20 µM; 0.78% of 360,000 active; in the data active = inhibition above about 26%
SUMO1-SIM PPI: modulators of human SUMO1-mediated protein-protein interactions | SUMO1 binding to a labelled peptide, TR-FRET, 1 h | 0.33% of 360,000 active | AID 602429 | inhibition, % at 20 µM; in the data active = inhibition above about 37%
Target sequence (P63165 whole entry, looked up): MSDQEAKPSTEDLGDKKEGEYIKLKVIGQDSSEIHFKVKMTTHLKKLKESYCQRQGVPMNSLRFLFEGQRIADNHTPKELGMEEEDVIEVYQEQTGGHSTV
STEP block: inhibitors of human striatal-enriched phosphatase STEP. recombinant STEP, OMFP fluorogenic substrate, fluorescence. inhibition, % at 20 µM. 0.25% of 360,000 active. AID 588621;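 active = inhibition at 20 µM, scaled per plate between control wells, above about 37%, limit read from the data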
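medium = Bis-Tris buffer pH 6.0, 2.5 mM DTT, 0.005% Tween 20 | test system = STEP (striatal-enriched tyrosine phosphatase) enzyme, cell-free | measure = normalized % inhibition | compound dosing = 20 µM, 1% DMSO | also added = 25 µM OMFP | schedule = reaction 20 min, ambient temperature | measured by = fluorescence read at 480 nm ex / 540 nm em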
LMPTP inh: LMPTP (human) inhibition. P24666. recombinant LMPTP-A, OMFP fluorogenic substrate, fluorescence intensity. inhibition, % at 20 µM. AID 651560. 0.22% of 360,000 active;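 active = compounds that cut the enzyme signal by at least half of the control window in the single-dose screen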
Target sequence (P24666 whole entry, looked up): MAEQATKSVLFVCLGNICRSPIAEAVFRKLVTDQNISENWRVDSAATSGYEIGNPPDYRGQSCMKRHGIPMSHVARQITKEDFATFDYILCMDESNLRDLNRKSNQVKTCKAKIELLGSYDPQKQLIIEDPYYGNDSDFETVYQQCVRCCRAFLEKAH
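Test system – LMPTP-A phosphatase enzyme · Quantity – 0.625 nM LMPTP-A final · Reagent – OMFP substrate, 400 µM final · Dosing – one test concentration per compound, 20 µM, with 3% DMSO overall · Timing – 50 min enzyme reaction at room temperature, protected from light · Detection – fluorescence intensity · Controls – substrate-only low control, DMSO enzyme-plus-substrate high control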
NadD inh conf: confirmation of Staphylococcus aureus NadD inhibitors; shares compounds with NadD block; purified S. aureus NadD, colorimetric enzyme assay; inhibition, % at 20 µM; 13% of 2,000 active; AID 624309; in the data active = inhibition mostly above about 42%, no sharp cut-off; inactive = mostly below about 42%
Of the large screens only hits and unclear results are named; the others gave an inactive call (follow-up assays come after a bar, where shown). In the library only some 2.4% were active in any assay of this set; here they are far more common.

Clc1cccc(-c2nc(NCc3cccnc3)c3ccccc3n2)c1	none
Cc1ccc2c(nc3s/c(=C/c4cccs4)c(=O)n32)c1C	none
Oc1ccc(C[C@H]2CN([C@@H](Cc3ccc(O)cc3)CN3CCC[C@@H]3CN3C(=S)NC[C@@H]3Cc3ccccc3)C(=S)N2CCc2ccccc2)cc1	NadD block 40 (no result: Scp1 inh) | NadD inh conf inactive
CC(C)n1c(CN(C)Cc2ccccc2)nc2c1c(=O)n(C)c(=O)n2C	none (no result: DNMT1 block, NadD block, SUMO1-SIM PPI, STEP block, LMPTP inh)
Cc1ccc(CNC(=O)c2ccc(N3CCC4(CC3)CC(c3ccccc3)=NO4)c(NC(=O)c3ccc(Cl)c([N+](=O)[O-])c3)c2)cc1	NadD block 36 | NadD inh conf inactive
O=S(=O)(c1ccc2c(c1)C(=NO)c1cc(S(=O)(=O)N3CCCCC3)ccc1-2)N1CCCCC1	NadD block 33.9 | NadD inh conf inactive
Cc1ccc(S(=O)(=O)N2C[C@H]3N(C(=O)OC(C)C)N(C(=O)OC(C)C)C[C@H](OC(=O)Nc4cccs4)[C@@]3(O)C2)cc1	none (no result: Scp1 inh)
COc1cc(C#Cc2c(-c3cncn3C)n(C)c3ccc(-c4ccc5[nH]ccc5c4)cc23)cc(OC)c1	NadD block 35 | NadD inh conf inactive
O=C1CC(c2ccccc2)C(C(=O)Nc2ccccc2F)N1 (stereo unspecified)	none
COc1cc(/C=C(\C#N)c2nc3ccccc3[nH]2)c([N+](=O)[O-])cc1OCc1ccccc1	NadD block 39.5 | NadD inh conf inactive
Cc1ccc(C(=O)N2CCN(c3ccccc3F)CC2)cc1S(=O)(=O)N1CCOCC1	none
Cc1cc(NC(=O)CSc2nc3c([nH]c4ccccc43)c(=O)n2-c2cccc(C(F)(F)F)c2)no1	NadD block 44.5 | NadD inh conf inactive
COc1cc(C#Cc2c(-c3cncn3C)n(C)c3ccc(-c4ccc(OC)nc4)cc23)cc(OC)c1	NadD block 36 | NadD inh conf inactive
O=C(Nc1ccn(CCCN(CCCn2ccc(NC(=O)OCc3ccccc3)nc2=O)CCc2cc3ccccc3[nH]2)c(=O)n1)OCc1ccccc1	NadD block 70 | NadD inh conf 55
CCn1cc(C(=O)O)c(=O)c2cnc(N3CCN(C(=S)NC(=O)c4ccc(F)c(F)c4)CC3)nc21	none
O=C(CNc1ccc2c(c1)OCO2)N/N=C\c1cn(Cc2ccccc2)c2ccccc12	NadD block 36.7 | NadD inh conf inactive
NC(=O)/C(=N\OC(=O)c1ccco1)c1nc(-c2ccc(Br)cc2)cs1	NadD block 30.3 | NadD inh conf 48.9
O=C(C[n+]1ccccc1)Nc1ccc(Cl)c([N+](=O)[O-])c1	none
Cc1cc(C)cc(OCC(=O)Nc2ccc(F)cc2)c1	none
CCOCCCN1CC(=O)N2[C@@H](Cc3c([nH]c4ccccc34)C2(C)C)C1=O	none
Cc1ccc(-n2nnnc2CCl)cc1	none
Oc1ccc(C[C@H]2CN([C@@H](Cc3ccccc3)CN3CCCC3CN3C(=S)NC[C@@H]3Cc3ccccc3)C(=S)N2CCc2ccccc2)cc1 (stereo partly specified)	NadD block 37 (no result: Scp1 inh, DNMT1 block, STEP block) | NadD inh conf inactive
O=C1Nc2ccccc2N(C(=O)c2ccc(-c3ccccc3)cc2)C1c1nc2ccccc2[nH]1 (stereo unspecified)	NadD block 31.4 (no result: Scp1 inh, DNMT1 block, STEP block) | NadD inh conf inactive
COc1ccc(Cl)cc1NC(=O)CSc1sc2c(O)cc(=O)[nH]c2c1C#N	none
Cc1c(C(=O)OCC(O)=C(C#N)c2nc3ccccc3[nH]2)oc2ccc(Br)cc12	NadD block 37.0 | NadD inh conf inactive
O=C(Nc1cc(S(=O)(=O)N2CCCC2)ccc1Cl)c1cc(F)c(F)c(F)c1F	none
O=C(Nc1nc(-c2ccccn2)cs1)c1ncc(Cl)c(Cl)c1Cl	NadD block 36 | NadD inh conf inactive
Cc1ccc(-n2nc3c(c2NC(=O)c2cccs2)CSC3)cc1	NadD block 56 | NadD inh conf 77
COc1cc(N2C(=O)CSC23C(=O)Nc2ccccc23)cc(OC)c1OC (stereo unspecified)	none
Cc1noc(C)c1S(=O)(=O)N(C)C[C@H]1Oc2ccc(NC(=O)CCC(F)(F)F)cc2C(=O)N([C@H](C)CO)C[C@@H]1C	none
Cc1cc(C)n(CCNC(=O)C2CCC(=O)N(Cc3ccc(Cl)cc3)C2)n1 (stereo unspecified)	none
O=C(Cn1ncc(Cl)c(Cl)c1=O)Nc1ccc2c(c1)OCO2	none
O=C(Cn1nc(-c2ccccc2)ccc1=O)Nc1ccc(N2CCN(C(=O)c3cccs3)CC2)cc1	NadD block 29 | NadD inh conf inactive
O=C(CSc1nncs1)NC(=O)NCc1ccco1	none
C#CCN(C[C@@H]1[C@@H](OC(=O)Nc2cccs2)[C@@H](OC(=O)Nc2cccs2)Cn2c(=O)n(CCCCCC)c(=O)n21)S(=O)(=O)c1ccc(C)cc1	NadD block 29.6 (no result: Scp1 inh) | NadD inh conf inactive
CC(C)C[C@@H](CN1CCCC1CN1C(=S)NC[C@@H]1Cc1ccc(O)cc1)N1C[C@H](Cc2ccc(O)cc2)N(CCc2ccccc2)C1=S (stereo partly specified)	NadD block 42 | NadD inh conf inactive
COc1ccc(CCNC(=O)CSCc2ccc([N+](=O)[O-])cc2)cc1	none
CCN(CC)CCCn1c(=S)[nH]c2ncccc2c1=O	none
Cc1cccc(-n2nc3c(c2NC(=O)c2ccc(Br)o2)CSC3)c1	NadD block 44 | NadD inh conf 65
CCOC(=O)N1CCC(NC(=O)c2cn(-c3ccc(OC)cc3)c(=O)c3ccccc23)CC1	none
O=C(Oc1nsnc1N1CCOCC1)N(c1ccccc1)c1ccccc1	none
Cc1cc(C)nc(NC(=O)/C=C/c2ccccc2Cl)n1	none
COc1ccc(-c2cc3ccccc3nc2N)cc1OC	none
CSCCC(NC(=O)COc1ccccc1)C(=O)N1CCOCC1 (stereo unspecified)	none
O=C(O)c1ccc2c(=O)n(-c3ccc(F)cc3)c(=S)[nH]c2c1	none
Cc1ccc(CNC(=O)c2ccc(N3CCC4(CC3)CC(c3cccc(Br)c3)=NO4)c(NC(=O)c3c(Cl)cccc3Cl)c2)cc1	NadD block 33 | NadD inh conf inactive
O=C(NCc1ccccc1F)C1CCCN(S(=O)(=O)N2CCOCC2)C1 (stereo unspecified)	none
CCOc1ccc2nc(NC(=O)CN3CCN(CC)CC3)sc2c1	none
Cc1ncc(CO)c2c1Oc1nc(-c3ccccc3)nc(SCC(=O)Nc3cccc(O)c3)c1C2	NadD block 43 | NadD inh conf 39
Nc1nonc1-n1nnc(C(=O)N/N=C/c2ccccc2)c1CN1CCc2ccccc21	NadD block 60.5 | NadD inh conf inactive
